From ChEMBL document CHEMBL3632558, “Synthesis, antimycobacterial and antibacterial activity of l-[(1R,2S)-2-fluorocyclopropyl]naphthyridone derivatives containing an oxime-functionalized pyrrolidine moiety” (2015)
≈ marks a conversion by molar mass, not a printed value.

Tests used:
Assay type in all cases: functional
Enterococcus faecalis [1] = assay: Antibacterial activity against Enterococcus faecalis 14-2 after 18 to 24 hrs
Outline: (§1)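 MIC by standard NCCLS reference procedure (M100-S11); lowest concentration of compound inhibiting visible bacterial growth after incubation at 35 °C for 18–24 h, read as complete inhibition of growth. Ciprofloxacin, levofloxacin and moxifloxacin run alongside as reference agents.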

Enterococcus faecium [2] = assay: Antibacterial activity against Enterococcus faecium 14-1 after 18 to 24 hrs; outline: as §1
Enterococcus faecium [3] = assay: Antibacterial activity against Enterococcus faecium 14-2 after 18 to 24 hrs; outline: as §1
Enterococcus faecium [4] = assay: Antibacterial activity against Enterococcus faecium 14-5 after 18 to 24 hrs; outline: as §1
Enterococcus faecium [5] = assay: Antibacterial activity against Enterococcus faecium 14-6 after 18 to 24 hrs; outline: as §1
[6] = system: Mycobacterium tuberculosis; assay: Antimycobacterial activity against Mycobacterium tuberculosis H37Rv ATCC 27294 by alamar blue assay
Outline: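 Microplate Alamar Blue Assay; MIC is the lowest concentration giving ≥90% reduction in fluorescence relative to the mean of replicate bacterium-only controls. MDR strain 6133 is resistant to isoniazid and rifampicin.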

Escherichia coli [7] = assay: Antibacterial activity against Escherichia coli ATCC 25922 after 18 to 24 hrs; outline: as §1
Escherichia coli [8] = assay: Antibacterial activity against ESBL-positive Escherichia coli 14-1 after 18 to 24 hrs; outline: as §1
Escherichia coli [9] = assay: Antibacterial activity against ESBL-positive Escherichia coli 14-2 after 18 to 24 hrs; outline: as §1
Escherichia coli [10] = assay: Antibacterial activity against Escherichia coli 14-1 after 18 to 24 hrs; outline: as §1
Escherichia coli [11] = assay: Antibacterial activity against Escherichia coli 14-2 after 18 to 24 hrs; outline: as §1
Klebsiella pneumoniae [12] = assay: Antibacterial activity against ESBL-positive Klebsiella pneumoniae 14-17 after 18 to 24 hrs; outline: as §1
Klebsiella pneumoniae [13] = assay: Antibacterial activity against ESBL-positive Klebsiella pneumoniae 14-18 after 18 to 24 hrs; outline: as §1
Klebsiella pneumoniae [14] = assay: Antibacterial activity against ESBL-positive Klebsiella pneumoniae 14-19 after 18 to 24 hrs; outline: as §1
Klebsiella pneumoniae [15] = assay: Antibacterial activity against Klebsiella pneumoniae 14-1 after 18 to 24 hrs; outline: as §1
Klebsiella pneumoniae [16] = assay: Antibacterial activity against Klebsiella pneumoniae 14-2 after 18 to 24 hrs; outline: as §1
Klebsiella pneumoniae [17] = assay: Antibacterial activity against Klebsiella pneumoniae 14-3 after 18 to 24 hrs; outline: as §1
Klebsiella pneumoniae [18] = assay: Antibacterial activity against Klebsiella pneumoniae 14-4 after 18 to 24 hrs; outline: as §1
Pseudomonas aeruginosa [19] = assay: Antibacterial activity against Pseudomonas aeruginosa ATCC 27853 after 18 to 24 hrs; outline: as §1
Pseudomonas aeruginosa [20] = assay: Antibacterial activity against Pseudomonas aeruginosa 14-9 after 18 to 24 hrs; outline: as §1
Pseudomonas aeruginosa [21] = assay: Antibacterial activity against Pseudomonas aeruginosa 14-14 after 18 to 24 hrs; outline: as §1
Pseudomonas aeruginosa [22] = assay: Antibacterial activity against Pseudomonas aeruginosa 14-15 after 18 to 24 hrs; outline: as §1
Pseudomonas aeruginosa [23] = assay: Antibacterial activity against Pseudomonas aeruginosa 14-16 after 18 to 24 hrs; outline: as §1
Pseudomonas aeruginosa [24] = assay: Antibacterial activity against Pseudomonas aeruginosa 14-19 after 18 to 24 hrs; outline: as §1
Staphylococcus aureus [25] = assay: Antibacterial activity against Staphylococcus aureus CMCC 26003 after 18 to 24 hrs; outline: as §1
Staphylococcus aureus [26] = assay: Antibacterial activity against methicillin-sensitive Staphylococcus aureus 14-1 after 18 to 24 hrs; outline: as §1
Staphylococcus aureus [27] = assay: Antibacterial activity against methicillin-sensitive Staphylococcus aureus 14-2 after 18 to 24 hrs; outline: as §1
Staphylococcus aureus [28] = assay: Antibacterial activity against methicillin-sensitive Staphylococcus aureus 14-3 after 18 to 24 hrs; outline: as §1
Staphylococcus aureus [29] = assay: Antibacterial activity against methicillin-sensitive Staphylococcus aureus 14-4 after 18 to 24 hrs; outline: as §1
Staphylococcus aureus [30] = assay: Antibacterial activity against methicillin-resistant Staphylococcus aureus 14-4 after 18 to 24 hrs
Staphylococcus aureus [31] = assay: Antibacterial activity against methicillin-resistant Staphylococcus aureus 14-5 after 18 to 24 hrs
[32] = system: Staphylococcus epidermidis; assay: Antibacterial activity against methicillin-sensitive Staphylococcus epidermidis 14-2 after 18 to 24 hrs; outline: as §1
[33] = system: Staphylococcus epidermidis; assay: Antibacterial activity against methicillin-resistant Staphylococcus epidermidis 14-21 after 18 to 24 hrs
[34] = system: Staphylococcus epidermidis; assay: Antibacterial activity against methicillin-resistant Staphylococcus epidermidis 14-22 after 18 to 24 hrs
[35] = system: Staphylococcus epidermidis; assay: Antibacterial activity against methicillin-resistant Staphylococcus epidermidis 14-37 after 18 to 24 hrs
[36] = system: Staphylococcus epidermidis; assay: Antibacterial activity against methicillin-resistant Staphylococcus epidermidis 14-39 after 18 to 24 hrs
Streptococcus pneumoniae = assay: Antibacterial activity against Streptococcus pneumoniae ATCC 19615 after 18 to 24 hrs; outline: as §1
Enterococcus faecalis [37] = assay: Antibacterial activity against Enterococcus faecalis 14-1 after 18 to 24 hrs; outline: as §1

| Structure (SMILES) | MIC (Enterococcus faecalis [1]) [µg/mL] | MIC (Enterococcus faecium [2]) [µg/mL] | MIC (Enterococcus faecium [3]) [µg/mL] | MIC (Enterococcus faecium [4]) [µg/mL] | MIC (Enterococcus faecium [5]) [µg/mL] | MIC90 [6] [µg/mL] | MIC (Escherichia coli [7]) [µg/mL] | MIC (Escherichia coli [8]) [µg/mL] | MIC (Escherichia coli [9]) [µg/mL] | MIC (Escherichia coli [10]) [µg/mL] | MIC (Escherichia coli [11]) [µg/mL] | MIC (Klebsiella pneumoniae [12]) [µg/mL] | MIC (Klebsiella pneumoniae [13]) [µg/mL] | MIC (Klebsiella pneumoniae [14]) [µg/mL] | MIC (Klebsiella pneumoniae [15]) [µg/mL] | MIC (Klebsiella pneumoniae [16]) [µg/mL] | MIC (Klebsiella pneumoniae [17]) [µg/mL] | MIC (Klebsiella pneumoniae [18]) [µg/mL] | MIC (Pseudomonas aeruginosa [19]) [µg/mL] | MIC (Pseudomonas aeruginosa [20]) [µg/mL] | other results |
| --- | --- | --- | --- | --- | --- | --- | --- | --- | --- | --- | --- | --- | --- | --- | --- | --- | --- | --- | --- | --- | --- |
| CC1(CN)CN(c2nc3c(cc2F)c(=O)c(C(=O)O)cn3[C@@H]2C[C@@H]2F)C/C1=N\OCc1ccccc1 (some centres undefined) | 0.25 (≈ 0.503 µM) | 4 (≈ 8.04 µM) | 4 (≈ 8.04 µM) | 8 (≈ 16.1 µM) | 8 (≈ 16.1 µM) | 0.514 (≈ 1.03 µM) | 0.125 (≈ 0.251 µM) | 8 (≈ 16.1 µM) | > 128 | > 128 | > 128 | 16 (≈ 32.2 µM) | 32 (≈ 64.3 µM) | 64 (≈ 129 µM) | 128 (≈ 257 µM) | > 128 | 128 (≈ 257 µM) | > 128 | 8 (≈ 16.1 µM) | 16 (≈ 32.2 µM) | MIC (Pseudomonas aeruginosa [21]): 32 µg/mL (≈ 64.3 µM); MIC (Pseudomonas aeruginosa [22]): 32 µg/mL (≈ 64.3 µM); MIC (Pseudomonas aeruginosa [23]): 32 µg/mL (≈ 64.3 µM); MIC (Pseudomonas aeruginosa [24]): 8 µg/mL (≈ 16.1 µM); MIC (Staphylococcus aureus [25]): < 0.008 µg/mL; MIC (Staphylococcus aureus [26]): 2 µg/mL (≈ 4.02 µM); MIC (Staphylococcus aureus [27]): < 0.008 µg/mL; MIC (Staphylococcus aureus [28]): < 0.008 µg/mL; MIC (Staphylococcus aureus [29]): < 0.008 µg/mL; MIC (Staphylococcus aureus [30]): 8 µg/mL (≈ 16.1 µM); MIC (Staphylococcus aureus [31]): 4 µg/mL (≈ 8.04 µM); MIC [32]: 16 µg/mL (≈ 32.2 µM); MIC [33]: 4 µg/mL (≈ 8.04 µM); MIC [34]: 4 µg/mL (≈ 8.04 µM); MIC [35]: 16 µg/mL (≈ 32.2 µM); MIC [36]: 16 µg/mL (≈ 32.2 µM); MIC (Streptococcus pneumoniae): < 0.008 µg/mL; MIC (Enterococcus faecalis [37]): 32 µg/mL (≈ 64.3 µM) |
| NCC1CN(c2nc3c(cc2F)c(=O)c(C(=O)O)cn3[C@@H]2C[C@@H]2F)C/C1=N\OCc1ccc(Br)cc1 (some centres undefined) | 0.125 (≈ 0.222 µM) | 2 (≈ 3.56 µM) | 2 (≈ 3.56 µM) | 8 (≈ 14.2 µM) | 16 (≈ 28.5 µM) | 0.375 (≈ 0.667 µM) | 0.125 (≈ 0.222 µM) | 4 (≈ 7.11 µM) | 64 (≈ 114 µM) | 64 (≈ 114 µM) | 64 (≈ 114 µM) | 8 (≈ 14.2 µM) | 8 (≈ 14.2 µM) | > 128 | 128 (≈ 228 µM) | 128 (≈ 228 µM) | 128 (≈ 228 µM) | 128 (≈ 228 µM) | 4 (≈ 7.11 µM) | 8 (≈ 14.2 µM) | MIC (Pseudomonas aeruginosa [21]): 8 µg/mL (≈ 14.2 µM); MIC (Pseudomonas aeruginosa [22]): 8 µg/mL (≈ 14.2 µM); MIC (Pseudomonas aeruginosa [23]): 8 µg/mL (≈ 14.2 µM); MIC (Pseudomonas aeruginosa [24]): 16 µg/mL (≈ 28.5 µM); MIC (Staphylococcus aureus [25]): < 0.008 µg/mL; MIC (Staphylococcus aureus [26]): 2 µg/mL (≈ 3.56 µM); MIC (Staphylococcus aureus [27]): < 0.008 µg/mL; MIC (Staphylococcus aureus [28]): 0.015 µg/mL (≈ 0.0267 µM); MIC (Staphylococcus aureus [29]): < 0.008 µg/mL; MIC (Staphylococcus aureus [30]): 16 µg/mL (≈ 28.5 µM); MIC (Staphylococcus aureus [31]): 16 µg/mL (≈ 28.5 µM); MIC [32]: 16 µg/mL (≈ 28.5 µM); MIC [33]: 4 µg/mL (≈ 7.11 µM); MIC [34]: 2 µg/mL (≈ 3.56 µM); MIC [35]: 16 µg/mL (≈ 28.5 µM); MIC [36]: 8 µg/mL (≈ 14.2 µM); MIC (Streptococcus pneumoniae): < 0.008 µg/mL; MIC (Enterococcus faecalis [37]): 32 µg/mL (≈ 56.9 µM) |
| CCO/N=C1\CN(c2nc3c(cc2F)c(=O)c(C(=O)O)cn3[C@@H]2C[C@@H]2F)CC1(C)CN (some centres undefined) | 0.03 (≈ 0.0689 µM) | 2 (≈ 4.59 µM) | 2 (≈ 4.59 µM) | 4 (≈ 9.19 µM) | 8 (≈ 18.4 µM) | 0.333 (≈ 0.765 µM) | < 0.008 | 4 (≈ 9.19 µM) | 128 (≈ 294 µM) | 32 (≈ 73.5 µM) | 32 (≈ 73.5 µM) | 4 (≈ 9.19 µM) | 4 (≈ 9.19 µM) | 128 (≈ 294 µM) | 128 (≈ 294 µM) | 128 (≈ 294 µM) | 128 (≈ 294 µM) | 128 (≈ 294 µM) | 2 (≈ 4.59 µM) | 4 (≈ 9.19 µM) | MIC (Pseudomonas aeruginosa [21]): 8 µg/mL (≈ 18.4 µM); MIC (Pseudomonas aeruginosa [22]): 8 µg/mL (≈ 18.4 µM); MIC (Pseudomonas aeruginosa [23]): 8 µg/mL (≈ 18.4 µM); MIC (Pseudomonas aeruginosa [24]): 8 µg/mL (≈ 18.4 µM); MIC (Staphylococcus aureus [25]): < 0.008 µg/mL; MIC (Staphylococcus aureus [26]): 2 µg/mL (≈ 4.59 µM); MIC (Staphylococcus aureus [27]): < 0.008 µg/mL; MIC (Staphylococcus aureus [28]): < 0.008 µg/mL; MIC (Staphylococcus aureus [29]): < 0.008 µg/mL; MIC (Staphylococcus aureus [30]): 4 µg/mL (≈ 9.19 µM); MIC (Staphylococcus aureus [31]): 4 µg/mL (≈ 9.19 µM); MIC [32]: 8 µg/mL (≈ 18.4 µM); MIC [33]: 2 µg/mL (≈ 4.59 µM); MIC [34]: 2 µg/mL (≈ 4.59 µM); MIC [35]: 8 µg/mL (≈ 18.4 µM); MIC [36]: 8 µg/mL (≈ 18.4 µM); MIC (Streptococcus pneumoniae): < 0.008 µg/mL; MIC (Enterococcus faecalis [37]): 8 µg/mL (≈ 18.4 µM) |
